Data set [1] concerns SF-268. Description: Antitumor activity against human SF268 cells at 50 uM relative to control. In kind it is functional. Summed up:
(§1)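 Tested in the NCI three-cell-line one-dose primary anticancer prescreen. The read-out is growth as % of untreated control cells (100%) at 50 μM.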

In data set [2] the test system is NCI-H460. Description: Antitumor activity against human NCI-H460 cells at 50 uM relative to control. In kind it is functional. Summed up:
as §1

The nature of data set [3]: Half life of hydrolysis in deuterated phosphate buffer at pD 7.8. Conditions: pH 7.8.
In data set [4] the test system is MCF7. Description: Antitumor activity against human MCF7 cells at 50 uM relative to control. The format is functional. Summed up:
as §1

The test system of data set [5] is NCI-H460. Description: Antitumor activity against human NCI-H460 cells at 100 uM relative to control. In kind it is functional. Summed up: (§2)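 NCI three-cell-line one-dose primary anticancer prescreen at 100 µM. Growth is expressed as % of untreated control cells, with the control taken as 100%.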
Data set [6] has as its system SF-268. Description: Antitumor activity against human SF268 cells at 100 uM relative to control. In kind it is functional. The essentials:
as §2

Data set [7] deals with MCF7. The data set can be described thus: Antitumor activity against human MCF7 cells at 100 uM relative to control. The format is functional. Summed up: as §2
Data set [8] has as its system NCI. Description: Antitumor activity against human NCI leukemia cell line panel. In kind it is functional, cell-based. The essentials: (§3)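 Tested in the NCI in vitro disease-oriented human tumor cell screen. The endpoints are IC50 (molar concentration giving 50% growth inhibition), TGI (total growth inhibition) and LC50 (50% net cell death). The maximal concentration tested was 100 μM. Subpanel values are means of several individual cell lines.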

The test system of data set [9] is NCI. The data set can be described thus: Antitumor activity against human NCI prostate cancer cell line panel. The format is functional, cell-based. The essentials: as §3
The test system of data set [10] is NCI. The data set can be described thus: Antitumor activity against human NCI breast cancer cell line panel. In kind it is functional, cell-based. The essentials: as §3
For data set [11], the system named is Non-small cell lung cancer cell line. The data set can be described thus: Antitumor activity against human NCI non-small cell lung cancer cell line panel. In kind it is functional, cell-based. The essentials: as §3
Data set [12] concerns NCI. Description: Antitumor activity against human NCI colon cancer cell line panel. The format is functional, cell-based. Summed up:
as §3

Another data set relates to carcinoma cell line. Description: Antitumor activity against human NCI ovarian carcinoma cell line panel. The format is functional, cell-based. Summed up:
as §3

Data set [13] deals with NCI. The data set can be described thus: Antitumor activity against NCI human melanoma cell line panel. In kind it is functional, cell-based. The essentials: as §3
Data set [14] relates to NCI. The data set can be described thus: Antitumor activity against human NCI CNS cancer cell line panel. The format is functional, cell-based. The essentials:
as §3

Data set [15] deals with NCI. Description: Antitumor activity against human NCI renal cancer cell line panel. The format is functional, cell-based. The essentials: as §3

Bounds are passed on as bounds.

For orientation: half-life means the time in which the quantity being followed falls by half. A low value points to fast loss. What is called IC50 is the point on the concentration scale where inhibition reaches its midpoint. Higher therefore signals lower potency. The TGI is the concentration giving total growth inhibition. Read a high TGI as lower sensitivity of the cells.

Consider `COC(=O)c1ccc(OC(=O)N(C)/N=N/c2nc(OCc3ccccc3)c3nc[nH]c3n2)cc1`, for which the Activity with SF-268 [1] amounted to 107%; with NCI-H460 [2], 53%; in the data set with MCF7 [4], 116%. For the same molecule, in data set [3] (deuterated phosphate buffer), the half-life was determined as 2.45 h.

For `CCOC(=O)N(C)/N=N/c1nc(OCc2ccccc2)c2nc[nH]c2n1`, the Activity with NCI-H460 [5] is reported as 90%; in the data set with SF-268 [6] it was 91%; with MCF7 [7] it was 103%. The molecule also returned a half-life in data set [3] (deuterated phosphate buffer) of 58.3 h.

With `CN(/N=N/c1nc(OCc2ccccc2)c2nc[nH]c2n1)C(=O)c1cccnc1`, in [3] (deuterated phosphate buffer), the half-life was 8.83 h.

With `CC(=O)N(C)/N=N/c1nc(OCc2ccccc2)c2nc[nH]c2n1`, the Activity in the data set with NCI-H460 [5] turned out to be 89%; with SF-268 [6], 78%; in the data set with MCF7 [7], 99%. Besides, the half-life in [3] (deuterated phosphate buffer) came to 58.3 h.

Regarding `CN(/N=N/c1nc(OCc2ccccc2)c2nc[nH]c2n1)C(=O)Oc1ccccc1`, the values for the Activity in the data set on NCI-H460 [5], in the data set on SF-268 [6] and in the data set with MCF7 [7] were 87%, 102% and 107%, respectively. Also, the half-life in data set [3] (deuterated phosphate buffer) was found to be 19.2 h.

For the molecule `CN(/N=N/c1nc(OCc2ccccc2)c2nc[nH]c2n1)C(=O)c1ccc([N+](=O)[O-])cc1`, the half-life in [3] (deuterated phosphate buffer) is 16 h.

The molecule `CN(/N=N/c1nc(OCc2ccccc2)c2nc[nH]c2n1)C(=O)Oc1ccc(C(N)=O)cc1` registered a half-life in [3] (deuterated phosphate buffer) of 6.42 h.

Regarding `CN(/N=N/c1nc(OCc2ccccc2)c2nc[nH]c2n1)C(=O)Oc1ccc(S(N)(=O)=O)cc1`, in data set [3] (deuterated phosphate buffer), the half-life turned out to be 2.82 h.

In the case of `CC(=O)Nc1ccc(OC(=O)N(C)/N=N/c2nc(OCc3ccccc3)c3nc[nH]c3n2)cc1`, the half-life in [3] (deuterated phosphate buffer) was determined as 19.3 h. This half-life is about 6.8-fold higher than that of the molecule before.

For the molecule `CN(/N=N/c1nc(OCc2ccccc2)c2nc[nH]c2n1)C(=O)c1ccccc1`, the results for the Activity in the data set with NCI-H460 [5], with SF-268 [6] and in the data set with MCF7 [7] were 93%, 79% and 107%, respectively. The molecule also showed a half-life in data set [3] (deuterated phosphate buffer) of 38.3 h.

As for `Cn1nnc2c(C(N)=O)ncn2c1=O` [TEMOZOLOMIDE], the 50% inhibitory concentration (IC50) in the data set on NCI [8] is 79 µM; in the data set on NCI [9], 100 µM; with NCI [10], 100 µM; in data set [11], 100 µM; in the data set with NCI [12] it was 100 µM; with carcinoma cell line it was 91 µM. The IC50 in the data set with NCI [13] was determined as 98 µM; in the data set on NCI [14], 93 µM; in the data set on NCI [15] it was 98 µM. This molecule yielded a TGI in the data set on NCI [8] greater than 100 µM. For the same molecule, the CC50 in the data set on NCI [8] (read-out: LC50 (the source's name)) was greater than 100 µM. For the same molecule, the half-life in data set [3] (buffer) turned out to be 0.417 h.

The record behind these values is ChEMBL document CHEMBL1149311, “Synthesis and antitumor activity of methyltriazene prodrugs simultaneously releasing DNA-methylating agents and the antiresistance drug O(6)-benzylguanine” (J Med Chem, 2004).
